Arr AP2 block: blocks beta-arrestin peptide binding to AP2 adaptin. FITC-arrestin peptide / GST-AP2 beads, flow cytometry; AP2 beta2 appendage carries R879A mutation. inhibition, % at 10 µM. 340,000 tested, 0.31% active;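 active means inhibition above a set limit, near 3 SD of compounds lacking own fluorescence, cut at about 54% in these data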
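Measured by: flow cytometry, FL1 (488/535 nm); Material: AP2 appendage R879A on GSH beads; Evaluation: percent response; Timing: pre-incubation 12 min, peptide binding 1 h, room temperature; Also added: 50 nM FITC-arrestin peptide; Medium: PBS with 0.05% Tween 20 and 0.1% BSA.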
ADAM17 inh: inhibitors of human ADAM17. AID 720648. 370,000 tested, 0.83% active. P78536. inhibition, % at 6.95 µM. recombinant ADAM17, EDANS/DABCYL FRET peptide cleavage;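 active means inhibition above the mean of compounds lying between control limits plus 3 SD, set per campaign, cut at about 8.5% in these data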
CaV13 FRET inh: Disruptors of the CACNA1D IQ motif to Ca2+-dependent inactivation inhibitor domain association, primary screening, Förster resonance energy transfer in intact living …; HEK cells, CFP/YFP FRET ICDI-IQ, plate reader, 10 min; percent FRET-ratio fall versus neutral wells; inhibition, % at 12.3 µM; 340,000 tested, 0.098% active; AID 743397;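 active means mean replicate inhibition of at least 30% and at least 1% of replicates passing that level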
ADAM10 inh: ADAM10 inhibition, QFRET primary screen. AID 720582. inhibition, % at 7 µM. 370,000 tested, 0.62% active. recombinant ADAM10, EDANS/DABCYL FRET peptide cleavage, 3 h;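 active means inhibition above a per-campaign cutoff equal to the mean of compounds falling between control-based bounds plus 3 SD, cut at about 20% in these data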
CendR NRP1 mod: modulators of CendR peptide binding to human neuropilin-1; AID 602438; inhibition, % at 25 µM; 360,000 tested, 0.85% active; FAM-RPARPAR peptide binding to NRP-1, fluorescence polarization;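 active means inhibition or corrected inhibition above about 18%, plus a signal ratio from 0.5 to 1.5, limit read from the data, passing the limit was not always enough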
FAS-TE inh: blocks the thioesterase domain of human fatty acid synthase; recombinant FAS-TE, OMFH fluorogenic substrate, fluorescence endpoint; P49327; 360,000 tested, 0.67% active; inhibition, % at 15 µM;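 active means compounds whose normalised, plate-corrected inhibition of enzyme fluorescence in the single-dose primary screen is 50% or more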
Arr AP2 CP1: human beta-arrestin and AP2 interaction inhibition, cherry pick; GST-AP2 beads, FITC arrestin peptide binding, flow cytometry; GST-fused beta2-adaptin appendage, R879A mutant; 1,300 tested, 2% active; shares compounds with Arr AP2 block; AID 504908; inhibition, % at 10 µM;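 active means inhibition above a set limit, roughly 3 SD of non-fluorescent compound noise, cut at about 38% in these data; inactive means inhibition at or below that limit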;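 further: loss of bead fluorescence from 50 nM FITC arrestin peptide bound to appendage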
GST-FITC bead: GST-GSH bead binding interference, counter-screen; shares compounds with Arr AP2 block; GST-fluorescein binding to GSH beads, fluorescence; inhibition, % at 10 µM; 1,300 tested, 2% active; AID 588338;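 active means inhibition above 50%, about 3 SD of the inhibition seen with non-fluorescent compounds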;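 further: fluorescein maleimide labelled GST captured on 4 micron glutathione beads; higher means more loss of bead fluorescence from quenching or blocked binding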
Large screens that a line does not name were inactive (follow-up assays come after a bar, where shown). An excerpt weighted towards active compounds, which were near 2.9% of everything screened.

COc1ccc(NC(=O)Nc2cnccn2)cc1	none | Arr AP2 CP1 inactive | GST-FITC bead inactive
C=CCN1C(=O)[C@@H](CC(=O)NCc2cccc(C(F)(F)F)c2)[C@]2(C(=O)OCC)CCCCC/C=C/12	none (no result: Arr AP2 block, CaV13 FRET inh, CendR NRP1 mod, FAS-TE inh)
CCOc1cc(/C=C2\SC(N)=NC2=O)ccc1O	Arr AP2 block 61.1 | Arr AP2 CP1 inactive | GST-FITC bead inactive
Cc1ccc(F)cc1CNC(=O)C1CCC(=O)N(CCc2ccccc2)C1 (stereo not given)	none | Arr AP2 CP1 inactive | GST-FITC bead inactive
O=C(Cc1ccc(F)cc1)N1CCC2(CC1)NCCc1[nH]cnc12	Arr AP2 block 56 | Arr AP2 CP1 inactive | GST-FITC bead inactive
CCc1ccc(C(=O)OCC(=O)c2c(N)n(CC(C)C)c(=O)n(C)c2=O)cc1	none | Arr AP2 CP1 inactive | GST-FITC bead inactive
COc1ccc(Nc2nnc(-c3ccc4c(c3)OCO4)o2)cc1	none (no result: Arr AP2 block, CendR NRP1 mod, FAS-TE inh)
Cc1ccc(NC(=O)c2ccc(NC(=O)c3ccccc3)cc2)cc1C	none (no result: CaV13 FRET inh)
Cc1c(NS(=O)(=O)c2cccc(C(=O)NCc3ccco3)c2)c(=O)n(-c2ccccc2)n1C	Arr AP2 block 95 | Arr AP2 CP1 inactive | GST-FITC bead inactive
OC(c1ccc(F)c(F)c1)c1nc(-c2cccc(F)c2)cs1 (stereo not given)	none (no result: Arr AP2 block)
CC1(Cc2ccc3c(c2)OCO3)C(=O)Nc2ccc(-c3cccc(C(F)(F)F)c3)cc21 (stereo not given)	none (no result: Arr AP2 block)
Cc1ccc(C2/C(=C(\O)c3ccc4c(c3)OCCO4)C(=O)C(=O)N2CC2CCCO2)cc1 (stereo not given)	Arr AP2 block 58.5 | Arr AP2 CP1 inactive | GST-FITC bead inactive
CCS(=O)(=O)Nc1cccc(C2=NN(C(C)=O)C(c3cccs3)C2)c1 (stereo not given)	Arr AP2 block 54 | Arr AP2 CP1 inactive | GST-FITC bead inactive
COc1cccc(C2C(C#N)=C(N)OC(C(C)(C)C)=C2C#N)c1 (stereo not given)	Arr AP2 block 93 (no result: CaV13 FRET inh) | Arr AP2 CP1 inactive | GST-FITC bead inactive
CN(Cc1cccc(F)c1)C(=O)c1ccc(S(=O)(=O)N2CCOCC2)cc1	Arr AP2 block 63 | Arr AP2 CP1 inactive | GST-FITC bead inactive
O=C(NCC(c1ccco1)N1CCCC1)c1cccc(S(=O)(=O)N2CCc3ccccc32)c1 (stereo not given)	none (no result: Arr AP2 block)
O=C(NCCCCc1ccccc1)C12CN(Cc3ccccc3)CC1C(c1cccc([N+](=O)[O-])c1)=NO2 (stereo not given)	none
Cc1cc(NC(=O)CCC(=O)N(Cc2cccnc2)C(C(=O)NC(C)(C)C)c2ccccc2Cl)no1 (stereo not given)	Arr AP2 block 57 | Arr AP2 CP1 inactive | GST-FITC bead inactive
COC(=O)c1cc(OC)c(OC)cc1NC(=O)C(C)Sc1ccc(C)cc1 (stereo not given)	none
CCn1ncc(C(=O)Nc2ccc([N+](=O)[O-])cc2OC)c1C	none
Cn1c(N)c(C(=O)COC(=O)c2cccs2)c(=O)n(C)c1=O	none (no result: CaV13 FRET inh) | Arr AP2 CP1 inactive | GST-FITC bead inactive
COc1ccccc1-c1cn(CC[C@@H]2CC[C@H](NC(=O)C3CCC3)[C@@H](CO)O2)nn1	none (no result: Arr AP2 block, FAS-TE inh)
Cc1ccc(S(=O)(=O)Cc2ccc(C(=O)N3CCN(Cc4ccccc4)CC3)o2)cc1	none
Cc1ccccc1Cn1ccc2ccc(-c3ccc4ccn(Cc5ccccc5)c4c3)cc21	none (no result: Arr AP2 block, CaV13 FRET inh, CendR NRP1 mod, FAS-TE inh)
CCCOc1ccc(S(=O)(=O)NNC(=O)c2cc3ccccc3o2)cc1	none
Cc1cc(NC(=O)/C=C/c2ccc(F)cc2)n(-c2nc3ccccc3[nH]2)n1	none
CCCC1NC(=O)c2cccnc2-n2c1nc1ccc(OC)cc1c2=O (stereo not given)	none (no result: Arr AP2 block)
Cc1ccc(CNC(=O)Cn2cnc(S(=O)(=O)N3CCC(C)CC3)c2)o1	Arr AP2 block 55 | Arr AP2 CP1 inactive | GST-FITC bead inactive
C#CCN(C)S(=O)(=O)c1ccc(N2CCCC2)cc1Br	none (no result: Arr AP2 block, CaV13 FRET inh, CendR NRP1 mod, FAS-TE inh)
CC1CCN(S(=O)(=O)c2ccc(NC(=O)CN3C(=O)NC(C)(c4ccccc4)C3=O)cc2)CC1 (stereo not given)	none
